Assay results pooled from the literature.
Each line is one published result; the experiments were not run side by side.
Target: Cyclin-dependent kinase-like 2 (CDKL2, Homo sapiens, UniProt Q92772)
One construct used (Q92772 1-493): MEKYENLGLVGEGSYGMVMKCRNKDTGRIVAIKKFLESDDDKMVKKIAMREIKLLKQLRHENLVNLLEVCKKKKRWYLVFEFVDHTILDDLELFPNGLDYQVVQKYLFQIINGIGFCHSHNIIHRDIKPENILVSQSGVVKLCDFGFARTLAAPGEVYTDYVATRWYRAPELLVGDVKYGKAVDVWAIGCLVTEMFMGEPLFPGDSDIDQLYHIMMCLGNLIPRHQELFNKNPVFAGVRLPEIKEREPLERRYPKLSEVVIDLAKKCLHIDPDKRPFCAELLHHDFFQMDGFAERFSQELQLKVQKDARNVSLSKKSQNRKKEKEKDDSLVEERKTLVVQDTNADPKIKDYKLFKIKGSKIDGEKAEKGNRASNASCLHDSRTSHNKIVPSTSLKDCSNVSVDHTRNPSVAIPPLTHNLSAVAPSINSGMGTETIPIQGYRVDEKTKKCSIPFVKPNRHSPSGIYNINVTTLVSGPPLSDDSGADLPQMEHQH

SMILES | read-out | method | concentration | remaining binding [%]
N#Cc1ccc(Nc2ccc3[nH]c(=O)[nH]c3c2)c(Cl)c1 | binding | competition with immobilised ligand | 1 µM | 100
CC1CCCN1c1nccc(-c2cnn3ncccc23)n1 (stereo not shown) | binding | – | 1 µM | 100
COc1ncc2cc3ccccc3nc2c1C#N | binding | competition with immobilised ligand | 5 µM | 90
N[C@H]1CCN(c2nccc(-c3cnn4ncccc34)n2)C1 | binding | – | 1 µM | 99
Nc1ncc2c(n1)-c1c([nH]c3ccc(C#CC4CC4)cc13)CCCC2 | binding | competition with immobilised ligand | 1 µM | 96
O=C(c1ccc(Nc2ncc(Cl)c(-c3ccc(Cl)s3)n2)cc1)N1CCC(N2CCCC2)CC1 | binding | competition with immobilised ligand | 1 µM | 2.3
CN(C)C(=O)Cn1cc(-c2nc(C3(c4ccc(-c5cnc(N)nc5)cc4)CC3)no2)cn1 | cell-free assay | competition with immobilised ligand | 1 µM | 100
C[C@@H]1CCN(c2nccc(-c3cnn4ncccc34)n2)C1 | binding | – | 1 µM | 99
O=C(Nc1cccnn1)N1CC(C/C=C/c2cncc(Oc3ccc(C(F)(F)F)cn3)n2)C1 | cell-free assay | competition with immobilised ligand | 1 µM | 100
O=C(c1ccc(Nc2nccc(-c3cc4ccccc4s3)n2)cc1)N1CCC(N2CCCC2)CC1 | binding | competition with immobilised ligand | 1 µM | 8.8
CS(=O)(=O)N1CCCC(NC(=O)[C@H](CCC2CCCCC2)NC(=O)c2ccc(CNc3ncnc4c3nnn4-c3ccccc3)cc2)C1 (stereo partly shown) | cell-free assay | competition with immobilised ligand | 0.1 µM | 100
F[C@@H]1CCN(c2nccc(-c3cnn4ncccc34)n2)C1 | binding | – | 1 µM | 100
C=CC(=O)N1CCC(C(=O)NCC(=O)N2CCN(c3nc(-c4cnc(N)nc4C(F)F)nc(N4CCOCC4)n3)CC2)CC1 | binding | competition with immobilised ligand | 1 µM | 100
Cc1nc(C2CCN(C(=O)c3ccc(OC(F)(F)F)cc3N)CC2)c2ncc(N3CCN(C)CC3)cc2n1 | cell-free assay | competition with immobilised ligand | 1 µM | 100
Cc1cnn2ncc(-c3ccnc(N(C)C)n3)c2c1 | binding | – | 1 µM | 100
O=C(NCCCN1CCOCC1)c1ccc(Nc2ncc(Cl)c(-c3ccc(Cl)s3)n2)cc1 | binding | competition with immobilised ligand | 1 µM | 19
CN(CCCC(F)(F)F)c1nccc(-c2cnn3ncccc23)n1 | binding | – | 1 µM | 100
CC(=O)N1CCC(c2ccc(C(=O)NC3=NCCN3)cc2C(F)(F)F)CC1 | cell-free assay | competition with immobilised ligand | 1 µM | 100
FC(F)(F)Oc1cccc(-c2cnc3ccc(-c4ccncc4)nn23)c1 | cell-free assay | competition with immobilised ligand | 5 µM | 67
Cn1cc(Cl)c2c(Oc3c(F)cc(Nc4cc(Cl)nc(N)n4)cc3F)ccnc21 | cell-free assay | competition with immobilised ligand | 0.1 µM | 100
O=C(Nc1c[nH]nc1C(=O)NC1CCNCC1)c1cc(F)cc(F)c1 | binding | competition with immobilised ligand | 1 µM | 89
CNC(=O)[C@@H]1CC[C@@H](n2c(-c3ccc4cnccc4c3)nc3ccc(C(=O)NCc4cccc(C(N)=O)c4)cc32)C1 | binding | competition with immobilised ligand | 1 µM | 100
